The list is not random: actives were taken first. Their share in the collection is about 2.2%.
NR2E3 ag-1: NR2E3 agonists in two-hybrid cells, primary screen, cell-based, luminescence, CHO-S, Gal4-NCOR/VP16-NR2E3; Photoreceptor-specific nuclear receptor (Homo sapiens), Q9Y5X4; luciferase; inhibition of corepressor binding, % at 3.98 µM; 360,000 compounds, 0.35% hits; AID 602229, 2012;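 active = inhibition above the mean of all tested compounds plus 3 SD, cut at about 70% in these data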;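 also: higher means lower luciferase signal from less NR2E3 corepressor binding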
Target sequence (Q9Y5X4 whole entry, looked up, the tested form may be a part): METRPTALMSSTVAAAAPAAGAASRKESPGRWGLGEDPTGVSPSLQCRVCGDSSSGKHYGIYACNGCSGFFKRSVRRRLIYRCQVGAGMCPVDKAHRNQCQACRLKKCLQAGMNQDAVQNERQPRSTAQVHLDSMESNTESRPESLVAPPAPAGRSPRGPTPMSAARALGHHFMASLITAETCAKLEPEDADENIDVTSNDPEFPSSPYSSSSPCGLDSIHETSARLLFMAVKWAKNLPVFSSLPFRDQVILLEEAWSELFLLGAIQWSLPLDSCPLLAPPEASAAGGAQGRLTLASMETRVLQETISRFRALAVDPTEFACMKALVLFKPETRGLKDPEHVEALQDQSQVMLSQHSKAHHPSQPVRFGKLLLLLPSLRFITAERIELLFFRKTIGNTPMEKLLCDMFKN
FGF22 binding: binders of human FGF22 protein, primary screen, FGF22 synaptogenesis inhibitor project, biophysical, thermal shift, single point. Fibroblast growth factor 22 (Homo sapiens), Q9HCT0. recombinant FGF22 thermal shift, SYPRO orange fluorescence; percent of sucrose octasulfate shift, DMSO zero. activity (Tm shift, normalised), % at 9.99 µM. 340,000 compounds, 1.5% hits. AID 651658, 2012;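 active = mean Tm shift, scaled 0 neutral to 100 positive control, at about 1.3% or above, every replicate too, limit read from the data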
Target sequence (Q9HCT0 whole entry, looked up): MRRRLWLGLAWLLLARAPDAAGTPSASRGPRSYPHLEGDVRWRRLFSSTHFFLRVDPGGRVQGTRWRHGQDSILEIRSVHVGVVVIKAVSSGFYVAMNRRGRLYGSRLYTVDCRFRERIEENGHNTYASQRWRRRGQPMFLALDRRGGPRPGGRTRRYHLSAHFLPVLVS
Jurkat NFkB inh: inhibitors of induced NF-kB luciferase reporter, primary screen, TCR NF-kB activation inhibitor project, cell-based, luminescence, uHTS; 330,000 compounds, 0.53% hits; AID 435003, 2010; inhibition, % at 4 µM; Jurkat, PMA/ionomycin-induced NF-kB luciferase reporter; in the data active = inhibition above about 50%
697 NFkB inh: inhibitors of PMA/ionomycin-induced NF-kB reporter, 697 cells, primary screen, B-cell NF-kB inhibitor project, cell-based, luminescence, uHTS. AID 435022, 2010. 330,000 compounds, 0.33% hits. inhibition, % at 4 µM. 697 B-cell NF-kB luciferase reporter, 16 h; in the data active = inhibition above about 35%
NR2E3 ag-2: inhibitors of NR2E3-RetCOR corepressor binding, primary screen, NR2E3 agonist project, biochemical, TR-FRET, GST-NR2E3, biotin-RetCOR | 1536-well | inhibition of corepressor binding, % at 4.78 µM | 320,000 compounds, 0.12% hits | AID 2300, 2010;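 active = percent inhibition above the cutoff of mean plus 3 SD of all tested compounds, set per screening campaign, cut at about 20% in these data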
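Material: NR2E3–RetCOR corepressor complex / Amount: 1.35 nM GST-NR2E3 / Medium: Tris pH 7.5 / Compound: single nominal compound dose of 4.8 µM / Incubation: 5 h at 4 °C / Technique: TR-FRET, Eu(K)-anti-GST donor, streptavidin-D2 acceptor, ex 340, em 617/671 nm / Read-out basis: percent loss of FRET ratio relative to control wells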
miR-122 sensor: miR-122 Renilla sensor signal increase in Huh7, primary screen, miR-122 inhibitor project, cell-based, single point, plate reader. Huh7 miR-122 Renilla luciferase sensor, 48 h; neutral wells = 0, positive control = 100. activation (reporter increase), % at 12.5 µM. 340,000 compounds, 0.3% hits. AID 602342, 2012;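 active = mean replicate activation score at least 90 and every replicate individually at or above 90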;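 also: higher luciferase means less miR-122 activity so hits act as miR-122 inhibitors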
Each line names hits and unclear results; the compound was inactive in the other large screens; [ ] = another dose, or the depositor's remark.

COc1cc(OC)cc(C(=O)NCc2cc(C)nc3ccccc23)c1	FGF22 binding 44 (no result: miR-122 sensor)
OCc1ccccc1-c1cnc2cccnn12	FGF22 binding 55 (no result: Jurkat NFkB inh, 697 NFkB inh, NR2E3 ag-2)
CCCC(=O)Nc1ccc2c(c1)OC[C@H](C)N(CCc1ccccc1)C[C@H](C)[C@H](OC)CN(C)C2=O	none (no result: NR2E3 ag-1, FGF22 binding, Jurkat NFkB inh, 697 NFkB inh, NR2E3 ag-2)
COc1ccc(C(=O)CC(=O)c2ccccc2O)cc1OC	FGF22 binding 56
O=c1cc(-c2ccccc2[N+](=O)[O-])oc2ccccc12	FGF22 binding 43 (no result: miR-122 sensor)
Cn1c(CN2CCN(C(=O)c3ccccc3)CC2)nc2cc([N+](=O)[O-])ccc21	none (no result: miR-122 sensor)
CCCNC(=O)N1C[C@@H]2[C@H](c3ccccc31)[C@@H](CO)N2C(=O)c1ccccc1	none (no result: NR2E3 ag-1, Jurkat NFkB inh, 697 NFkB inh, NR2E3 ag-2)
COc1ccc(/C=C/C(=O)OCC(=O)NCC2CCCO2)cc1 (configuration not stated)	FGF22 binding 44 (no result: miR-122 sensor)
Cc1cccn2c(=O)c(C=Nc3ccc(Cl)cc3)c(NCCO)nc12	none (no result: FGF22 binding)
Cc1nn(C)c(C)c1S(=O)(=O)NCc1cccs1	miR-122 sensor 109 (no result: FGF22 binding)
CCOC(=O)c1c(C)[nH]c(C)c1C(=O)COC(=O)/C=C/c1cccc(F)c1	none (no result: FGF22 binding, Jurkat NFkB inh, 697 NFkB inh)
COc1ccc(C2CC(=O)N(CC(=O)NCC3CCCO3)c3ccccc3S2)cc1OC (configuration not stated)	none
CCOc1cc(NC(=S)NCCc2ccccc2)c(OCC)cc1NC(C)=O	FGF22 binding 43 (no result: miR-122 sensor)
CCCNC(=O)N1[C@@H](CO)[C@@H](c2ccccc2)C12CN(C(=O)c1cccnc1)C2	none (no result: NR2E3 ag-1, Jurkat NFkB inh, 697 NFkB inh, NR2E3 ag-2, miR-122 sensor)
CCN=c1scc(C)n1/N=C/c1cc(Br)c(O)c(Br)c1	FGF22 binding 43 (no result: miR-122 sensor)
COc1cccc(NC(=O)N2C[C@@H](O)COC[C@@H]3O[C@@H](CC(=O)N(C)C)CC[C@H]32)c1	none (no result: NR2E3 ag-1, Jurkat NFkB inh, 697 NFkB inh, NR2E3 ag-2)
Clc1ccc2ccc3cccnc3c2n1	none (no result: NR2E3 ag-2)
C[C@H]1CN([C@@H](C)CO)C(=O)c2cc(NC(=O)CCCN(C)C)ccc2O[C@@H]1CN(C)Cc1ccc(Cl)c(Cl)c1	none (no result: NR2E3 ag-1, Jurkat NFkB inh, 697 NFkB inh, NR2E3 ag-2)
CCC/C(O)=C1\C(=O)CCCC1=NCCc1c(C)[nH]c2ccc(OC)cc12	FGF22 binding 43
COC(=O)CCCCCC(CCC(=O)OC)NC(C)=O (configuration not stated)	miR-122 sensor 238 (no result: FGF22 binding)
C[C@@H]1CN([C@H](C)CO)C(=O)c2cc(NC(=O)Nc3ccccc3)ccc2O[C@@H]1CN(C)S(=O)(=O)c1ccc(Cl)cc1	miR-122 sensor 100[16.7 µM] (no result: NR2E3 ag-1, Jurkat NFkB inh, 697 NFkB inh, NR2E3 ag-2)
O=S(=O)(Nc1cccnc1)c1ccccc1	none
COc1ccc(S(=O)(=O)Nc2ccc3c(c2)C(=O)N([C@H](C)CO)C[C@H](C)[C@H](CN(C)S(=O)(=O)c2c(C)noc2C)O3)cc1	none (no result: NR2E3 ag-1, Jurkat NFkB inh, 697 NFkB inh, NR2E3 ag-2)
CN(C)C(=O)c1ccc(-c2ccc([C@@H]3[C@@H](C#N)N(C(=O)C4CCC4)[C@H]3CO)cc2)cc1	none (no result: NR2E3 ag-1, Jurkat NFkB inh, 697 NFkB inh, NR2E3 ag-2, miR-122 sensor)
COc1ccc(N(CC(=O)NCc2ccco2)S(=O)(=O)c2ccccc2)cc1	FGF22 binding 43 (no result: miR-122 sensor)
CCN(c1ccccc1)S(=O)(=O)c1ccc(NC(=O)c2nc(S(C)(=O)=O)ncc2Cl)cc1	none (no result: FGF22 binding)
CCc1nccn1CCC(=O)N1CCc2c([nH]c3ccccc23)C1CC(C)C (configuration not stated)	none
CCN(CC)S(=O)(=O)c1ccc(NC(=O)c2cccs2)cc1	FGF22 binding 43
CC1C/C(=N/Nc2nc3ccccc3[nH]2)CC(C)(C)C1 (configuration not stated)	FGF22 binding 43 (no result: miR-122 sensor)
CN1C[C@@H](O)COC[C@@H]2O[C@H](CC(=O)NC3CCC3)CC[C@H]21	none (no result: NR2E3 ag-1, Jurkat NFkB inh, 697 NFkB inh, NR2E3 ag-2)
C[C@H]1CN([C@@H](C)CO)C(=O)c2cc(-c3ccncc3)cnc2O[C@H]1CN(C)Cc1ccc(F)cc1	none (no result: NR2E3 ag-1, Jurkat NFkB inh, 697 NFkB inh, NR2E3 ag-2)
CCOC(=O)c1oc2ccc(S(=O)(=O)Nc3ccc4c(c3)n(C)c(=O)n4C)cc2c1C	NR2E3 ag-1 77 (no result: FGF22 binding)
Cc1sc(N/N=C/c2ccco2)nc1-c1ccccc1	FGF22 binding 44 (no result: miR-122 sensor)
COc1ccc(/C=C/C(=O)NC(=S)NCC2CCCO2)cc1 (configuration not stated)	FGF22 binding 44 (no result: miR-122 sensor)
COc1cccc(OCCn2cc(C(=O)c3ccco3)c3ccccc32)c1	none (no result: FGF22 binding)
COc1ccc(NS(=O)(=O)c2cc(NC(=O)c3ccc(=O)[nH]c3)ccc2C)cc1	miR-122 sensor 100
CN1C(=O)c2cc(NC(=O)C3CCCC3)ccc2OC[C@H]2O[C@H](CC(=O)O)CC[C@H]21	none (no result: NR2E3 ag-1, Jurkat NFkB inh, 697 NFkB inh, NR2E3 ag-2)
CCCC(=O)Nc1ccc2c(c1)OC[C@H](C)N(Cc1ccccc1)C[C@H](C)[C@@H](OC)CN(C)C2=O	none (no result: NR2E3 ag-1, Jurkat NFkB inh, 697 NFkB inh, NR2E3 ag-2, miR-122 sensor)
CCNC(=O)C[C@@H]1CC[C@H]2[C@@H](COC[C@@H](O)CN2C(=O)c2ccccn2)O1	none (no result: NR2E3 ag-1, Jurkat NFkB inh, 697 NFkB inh, NR2E3 ag-2)
COCCNC(=O)c1c(N)n(-c2ccccc2)c2nc3ccccc3nc12	none (no result: FGF22 binding)
CCc1ccc(-c2cc(C)no2)cc1S(=O)(=O)NCCc1ccc(OC)c(OC)c1	miR-122 sensor 132
Cc1ccc2nc(-c3ccc(NC(=S)NC4CC(C)(C)NC(C)(C)C4)cc3)sc2c1	FGF22 binding 43
O=C(COC(=O)CNC(=O)c1ccccc1F)Nc1cccnc1Cl	FGF22 binding 43
COc1ccc(CN2CCN(CCc3ccccc3)C(CCO)C2)cc1Cn1cncn1 (configuration not stated)	FGF22 binding 44
COc1cccc(S(=O)(=O)Nc2ccc3c(c2)[C@@H]2C[C@@H](CC(=O)N4CCCCC4)O[C@@H](CO)[C@@H]2O3)c1	none (no result: NR2E3 ag-1, Jurkat NFkB inh, 697 NFkB inh, NR2E3 ag-2)
Cc1ccc(CNC(=O)c2ccc(N3CCC4(CC3)CC(c3cccc(Br)c3)=NO4)c([N+](=O)[O-])c2)cc1	none (no result: miR-122 sensor)
Cc1noc(C)c1NC(=O)N(C)C[C@@H]1OCCCC[C@@H](C)Oc2ccc(NS(=O)(=O)c3ccccc3)cc2C(=O)N([C@H](C)CO)C[C@H]1C	none (no result: NR2E3 ag-1, FGF22 binding, Jurkat NFkB inh, 697 NFkB inh, NR2E3 ag-2)
Cc1noc(C)c1NC(=O)Nc1ccc2c(c1)CC(=O)N([C@H](C)CO)C[C@@H](C)[C@H](CN(C)Cc1ccc(C(F)(F)F)cc1)O2	none (no result: NR2E3 ag-1, Jurkat NFkB inh, 697 NFkB inh, NR2E3 ag-2)
CC(=O)c1sc(NC(=O)CCCOc2ccc(Cl)cc2)nc1C	FGF22 binding 43 (no result: miR-122 sensor)
O=S(=O)(Nc1cccnc1)c1ccc(C2CCCCC2)cc1	NR2E3 ag-1 92 (no result: FGF22 binding)
CN(CC(=O)NC1(C)CCS(=O)(=O)C1)S(=O)(=O)c1ccc(Cl)cc1 (configuration not stated)	none (no result: miR-122 sensor)
C=CCN1C(=O)C2(NC(=O)c3ccccc3N2)c2ccccc21 (configuration not stated)	FGF22 binding 43

Assay outcomes: PubChem, several laboratories
